Laboratory results from PMC2896288 (Journal of molecular biology, 2010).
Blank lines part the entries; values can stand above or below the molecule they belong to.

Columns and labels:
[1] = molecular target: human Mcl-1 (residues 172-327) (Homo sapiens, UniProt Q07820); experiment: Fluorescence polarization competition binding assay, Mcl-1; conditions: FP competition binding assay
Procedure, shortened: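 c-myc-tagged human Mcl-1 (172-327) from E. coli BL21(DE3), TEV-cleaved from MBP, at 50 nM. Serially diluted unlabelled 23-residue peptides are premixed with Mcl-1 first. FITC-Bim-BH3 (10 nM) is then added and mixed overnight at 37 °C, returned to room temperature and anisotropy read. Buffer: phosphate, pH 7.8. Ki from complete competitive binding model fitting five parameters, Bim Kd fixed 1 nM; unlabelled Bim-BH3 reference; ≥2 experiments, SD.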

[2] = molecular target: human Bcl-xL (residues 1-209) (Homo sapiens, UniProt Q07817); experiment: Fluorescence polarization competition binding assay, Bcl-xL; conditions: FP competition binding assay
human Bcl-xL (residues 1-209), sequence (Q07817 1-209): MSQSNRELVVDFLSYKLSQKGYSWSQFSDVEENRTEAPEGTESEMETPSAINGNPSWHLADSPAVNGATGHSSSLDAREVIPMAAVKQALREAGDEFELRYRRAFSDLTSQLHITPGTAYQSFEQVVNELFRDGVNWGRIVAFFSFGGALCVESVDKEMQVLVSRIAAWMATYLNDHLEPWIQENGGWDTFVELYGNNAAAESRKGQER

[3] = molecular target: human Mcl-1 (residues 172-327), c-myc tagged (human) (UniProt Q07820); experiment: fluorescence polarisation
human Mcl-1 (residues 172-327), c-myc tagged (human), sequence (Q07820 172-327): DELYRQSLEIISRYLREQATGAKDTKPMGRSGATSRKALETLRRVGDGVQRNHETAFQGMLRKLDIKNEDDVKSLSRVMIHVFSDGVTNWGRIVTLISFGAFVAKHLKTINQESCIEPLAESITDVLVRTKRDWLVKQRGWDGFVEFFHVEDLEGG

[4] = molecular target: human Bcl-xL (residues 1-209), c-myc tagged (human) (UniProt Q07817); experiment: fluorescence polarisation
human Bcl-xL (residues 1-209), c-myc tagged (human), sequence (Q07817 1-209): as the sequence (Q07817 1-209) above

[5] = molecular target: Mcl-1 (Homo sapiens, UniProt Q07820); experiment: Yeast surface display binding, soluble Mcl-1; conditions: yeast cells displaying the peptide titrated with soluble Mcl-1
Mcl-1, sequence (Q07820 172-327): as the sequence (Q07820 172-327) above
Procedure, shortened: (§1)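 EBY100 yeast displaying the BH3 peptide as Aga2p fusion with C-terminal FLAG tag, incubated with c-myc-tagged pro-survival protein. Expression is read by anti-FLAG/FITC and binding by anti-c-myc/PE. Cells are gated by forward scatter on a FACScan flow cytometer, typically 10,000 events analysed.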

[6] = molecular target: Bcl-xL (Homo sapiens, UniProt Q07817); experiment: Yeast surface display binding, soluble Bcl-xL; conditions: yeast cells displaying the peptide titrated with soluble Bcl-xL
Bcl-xL, sequence (Q07817 1-209): as the sequence (Q07817 1-209) above
Procedure, shortened: as §1

[7] = molecular target: T1, human Bcl-w (residues 1-164), c-myc tagged (human), Q92843; experiment: SEC; conditions: remark: other sources report otherwise
T1 chain: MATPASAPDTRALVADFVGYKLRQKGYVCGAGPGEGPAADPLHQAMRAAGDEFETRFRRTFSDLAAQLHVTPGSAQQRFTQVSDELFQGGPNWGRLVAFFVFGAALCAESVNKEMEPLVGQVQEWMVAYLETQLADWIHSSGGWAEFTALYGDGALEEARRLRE

human Mcl-1 (residues 172-327), sequence (Q07820 172-327): as the sequence (Q07820 172-327) above

Molecule: CC[C@H](C)[C@H](NC(=O)[C@H](CCCNC(=N)N)NC(=O)[C@H](CCCNC(=N)N)NC(=O)[C@H](CC(C)C)NC(=O)[C@H](CCC(=O)O)NC(=O)[C@H](CCC(N)=O)NC(=O)[C@H](C)NC(=O)[C@@H](NC(=O)[C@H](Cc1c[nH]c2ccccc12)NC(=O)[C@@H](NC(=O)[C@H](CCC(=O)O)NC(=O)[C@@H]1CCCN1C(=O)[C@H](CCCNC(=N)N)NC(C)=O)[C@@H](C)CC)[C@@H](C)CC)C(=O)NCC(=O)N[C@@H](CC(=O)O)C(=O)N[C@@H](CCC(=O)O)C(=O)N[C@H](C(=O)N[C@@H](CC(N)=O)C(=O)N[C@@H](C)C(=O)N[C@@H](Cc1ccc(O)cc1)C(=O)N[C@@H](Cc1ccc(O)cc1)C(=O)N[C@@H](C)C(=O)N[C@@H](CCCNC(=N)N)C(N)=O)C(C)C [Phe4aVal mutation in Bim-BH3]
increase of affinity for Mcl-1 relative to Bim-BH3 [1]: more than 10 fold
reduction of affinity for Bcl-xL relative to Bim-BH3 [2]: ~30 fold

Molecule: Bim-BH3 with a Phe4aVal mutation (synthetic peptide)
Ki [4]: 30 nM
Ki [3]: < 0.1 nM

Further lines, results first:

Ki [3]: 2 nM
Molecule: unlabeled Bim-BH3 peptide (23-residue synthetic peptide)

dissociation constant, yeast-displayed peptide, Mcl-1 [5]: low nanomolar range
dissociation constant, yeast-displayed peptide, Bcl-xL [6]: low nanomolar range
Molecule: Bim-BH3: peptide derived from the BH3 region of human Bim; N-acetylated, C-amidated 23-mer in solution assays

oligomeric fraction [7]: 58%
B1: human Bcl-w (residues 1-164), c-myc tagged, Q92843 1-164 (domain or fragment)
chain: MATPASAPDTRALVADFVGYKLRQKGYVCGAGPGEGPAADPLHQAMRAAGDEFETRFRRTFSDLAAQLHVTPGSAQQRFTQVSDELFQGGPNWGRLVAFFVFGAALCAESVNKEMEPLVGQVQEWMVAYLETQLADWIHSSGGWAEFTALYGDGALEEARRLRE
